Measurements taken from ChEMBL document CHEMBL2086357 (Eur J Med Chem, 2012).

Experiments:
[1] = molecular target: Cyclin-dependent kinase 2/cyclin E1 (Homo sapiens, UniProt P24941); test: Inhibition of CDK2/cyclin E; type: protein-complex assay
[2] = molecular target: Cyclin-dependent kinase 2/cyclin A (Homo sapiens, UniProt P24941); test: Inhibition of CDK2/cyclin A; type: protein-complex assay
[3] = molecular target: Cyclin-dependent kinase 2/cyclin A (Homo sapiens) (UniProt P24941+P20248+P78396); test: Inhibition of recombinant CDK2/cyclin A expressed in Sf21 cells using histone H1 as substrate at 10 uM after 10 mins by scintillation counting in presence of [32P]ATP
Procedure, shortened: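 CDK2/cyclin A was combined on ice with histone H1 substrate in kit buffer, then inhibitor was added. Prediluted ³²P-ATP with MgCl2 and cold ATP was added, and tubes were shaken for 10 min at 30 °C. Aliquots were spotted on phosphocellulose paper, washed three times in 0.75% phosphoric acid, rinsed in acetone and counted by scintillation. Percent inhibition versus an untreated control is the mean of duplicate experiments.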

A549 = test: Antiproliferative activity against human A549 cells after 96 hrs by MTT assay; type: functional; conditions: A549, 96 h
LoVo = test: Antiproliferative activity against human LoVo cells after 96 hrs by MTT assay; type: functional
MCF7 = test: Antiproliferative activity against human MCF7 cells after 96 hrs by MTT assay; type: functional; conditions: MCF7, 96 h
PC-3 = test: Antiproliferative activity against human PC3 cells after 96 hrs by MTT assay; type: functional; conditions: PC-3, 96 h
[4] = Inhibition of starfish CDK1/cyclin B using histone H1 as substrate after 10 mins in presence of [gamma32P}ATP; parameters: species or system Asteroidea
Jurkat = test: Inhibition of PMA- and PHA-stimulated IL2 production in human Jurkat T cells incubated for 30 mins prior to PMA- and PHA-stimulation by competitive enzyme immunoassay; type: functional, cell-based
CCRF-CEM = test: Growth inhibition of human CCRF-CEM cells up to 48 hrs by trypan blue exclusion assay; type: functional
[5] = Drug degradation in DMEM cell culture medium assessed as (E)-5-(Hydroxyimino)-10-methyl-2,3,4,5-tetrahydroazepino[3,4-b]indol-1(10H)-one at 10 to 100 nmol after 7 days by NMR analysis; type: physicochemical; conditions: 168 h
Procedure, shortened: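 Two solutions of the compound in cell culture medium (10 and 100) were held at 37 °C for seven days. They were then extracted with ethyl acetate, and breakdown was assessed by NMR.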

Row | Structure (SMILES) | inhibition [3] | GI50 (A549) | GI50 (LoVo) | GI50 (MCF7) | GI50 (PC-3) | also measured
1 | NC1=NC(=O)/C(=C2\CCNC(=O)c3[nH]c(Br)cc32)N1 [HYMENIALDISINE] |  |  |  |  |  | IC50 [1]: 0.04 µM; IC50 [2]: 0.07 µM
2 | O=C1NCC/C(=N\OCc2ccccc2)c2c1[nH]c1ccccc21 | 32% | 34.9 µM | 24.3 µM | 28.1 µM | 23.4 µM | 
3 | O=C1Cc2c([nH]c3ccc(Br)cc23)-c2ccccc2N1 [KENPAULLONE] |  |  |  |  |  | IC50 [4]: 0.4 µM
4 | O=C1CCNC(=O)c2[nH]ccc21 [ALDISIN] |  | > 100 µM | > 100 µM | > 100 µM | > 100 µM | 
5 | Nc1nc(C2=C3C(=Nc4ccccc43)C(=O)NCC2)c(O)[nH]1 |  |  |  |  |  | IC50 (Jurkat): 3.5 µM; GI50 (CCRF-CEM): 1.7 µM
6 | O=C1NCC/C(=N\OCc2ccccc2)c2c1[nH]c(Br)c2Br | 0% |  |  |  |  | 
7 | Cn1c(Br)c(Br)c2c1C(=O)NCC/C2=N\OCC1CCCCC1 | 13% |  |  |  |  | 
8 | Cn1c2c(c3ccccc31)/C(=N/OCc1ccccc1)CCNC2=O |  |  |  |  |  | Drug degradation [5]: 50%

The next lines start with results.

Row | inhibition [3] | GI50 (A549) | GI50 (LoVo) | GI50 (MCF7) | GI50 (PC-3) | Structure (SMILES) | also measured
9 | 22% |  |  |  |  | Cn1c(Br)c(Br)c2c1C(=O)NCC/C2=N\OCc1ccccc1 | 
10 | 45% | 63.3 µM | 27.2 µM | 54.6 µM | 46.2 µM | O=C1NCC/C(=N\O)c2c1[nH]c1ccc(Br)cc21 | 
11 |  | > 100 µM | 36.8 µM | > 100 µM | > 100 µM | Cn1c2c(c3ccccc31)C(=O)CCNC2=O | 
12 |  | 97.7 µM | 36.9 µM | > 100 µM | > 100 µM | O=C1NCCC(=O)c2c1[nH]c1ccccc21 | 
13 |  | > 100 µM | 51.3 µM | > 100 µM | > 100 µM | Cn1c2c(c3ccccc31)/C(=N/O)CCNC2=O | 
14 |  | > 100 µM | 40.5 µM | > 100 µM | > 100 µM | O=C1NCC/C(=N\O)c2c1[nH]c1ccccc21 | 
15 | 12% | 32.1 µM | 20.5 µM | 23.3 µM | 29.1 µM | Cn1c2c(c3ccccc31)/C(=N/OCC1CCCCC1)CCNC2=O | Drug degradation [5]: Not Active
